Data from ChEMBL document CHEMBL2424551, “Synthesis, in vitro evaluation and molecular modelling of naphthalimide analogue as anticancer agents” (2013).
Activity calls are given as the source filed them. The calls are words filed in the database; no cut-off is given here.

Experiments:
Format in all cases: functional
[1] = test system: HCT-15; assay: Growth inhibition of human HCT15 cells at 10 uM after 48 hrs by SRB assay; details: HCT-15, 48 h, read-out: GI
Outline: (§1)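 Cells grown in RPMI 1640 with 5% FBS and 2 mM L-glutamine, plated at 5000–40,000 cells/well by doubling time and preincubated 24 h (37 °C, 5% CO2); a time-zero plate is TCA-fixed. Single dose added, then 48 h incubation. Fixed with cold TCA, stained with 0.4% SRB, dye solubilized in 10 mM Tris base, absorbance at 515 nm; percent growth vs time-zero and untreated control.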

[2] = test system: COLO 205; assay: Growth inhibition of human COLO205 cells at 10 uM after 48 hrs by SRB assay; details: COLO 205, 48 h, read-out: GI; outline: as §1
[3] = Growth inhibition of human HCC2998 cells at 10 uM after 48 hrs by SRB assay; details: HCC 2998, 48 h, read-out: GI; outline: as §1
[4] = test system: NCI-H322M; assay: Growth inhibition of human NCI-H322M cells at 10 uM after 48 hrs by SRB assay; details: read-out: GI; outline: as §1
[5] = test system: NCI-H460; assay: Growth inhibition of human NCI-H460 cells at 10 uM after 48 hrs by SRB assay; details: NCI-H460, 48 h, read-out: GI; outline: as §1
[6] = test system: HOP-62; assay: Growth inhibition of human HOP62 cells at 10 uM after 48 hrs by SRB assay; details: HOP-62, 48 h, read-out: GI; outline: as §1
[7] = test system: MOLT-4; assay: Growth inhibition of human MOLT4 cells at 10 uM after 48 hrs by SRB assay; details: MOLT-4, 48 h, read-out: GI; outline: as §1
[8] = test system: HL-60(TB); assay: Growth inhibition of human HL-60(TB) cells at 10 uM after 48 hrs by SRB assay; details: HL-60, 48 h, read-out: GI
Outline: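 Single-concentration pass across the 60-line panel in RPMI 1640 with 5% FBS. Cells preincubated 24 h, then exposed 48 h at 37 °C, 5% CO2. Read by SRB staining with absorbance at 515 nm. Percent growth is taken relative to time-zero and untreated controls and reported as percent growth inhibition (GI %).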

[9] = test system: K562; assay: Growth inhibition of human K562 cells at 10 uM after 48 hrs by SRB assay; details: K562, 48 h, read-out: GI; outline: as §1
[10] = test system: SR; assay: Growth inhibition of human SR cells at 10 uM after 48 hrs by SRB assay; details: read-out: GI
Outline: (§2)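 NCI 60-cell-line screen with a single 10 µM dose. Cells are grown in RPMI 1640 with 5% FBS and 2 mM L-glutamine, plated at 5000–40,000 cells/well according to doubling time, and preincubated 24 h at 37 °C, 5% CO2; time-zero plates are TCA-fixed at that point. Drug exposure is 48 h. Adherent cells are fixed with cold TCA, stained with 0.4% SRB in 1% acetic acid and read at 515 nm. Percent growth is calculated relative to time-zero and untreated controls and reported as GI%.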

[11] = test system: A549; assay: Growth inhibition of human A549 cells at 10 uM after 48 hrs by SRB assay; details: A549, 48 h, read-out: GI; outline: as §1
[12] = test system: RPMI-8226; assay: Growth inhibition of human RPMI8226 cells at 10 uM after 48 hrs by SRB assay; details: RPMI-8226, 48 h, read-out: GI; outline: as §1
[13] = test system: MDA-MB-468; assay: Growth inhibition of human MDA-MB-468 cells at 10 uM after 48 hrs by SRB assay; outline: as §1
[14] = test system: MCF7; assay: Growth inhibition of human MCF7 cells at 10 uM after 48 hrs by SRB assay; details: MCF7, 48 h, read-out: GI; outline: as §1
[15] = test system: MDA-MB-231; assay: Growth inhibition of human MDA-MB-231 cells at 10 uM after 48 hrs by SRB assay; details: MDA-MB-231, 48 h, read-out: GI; outline: as §1
[16] = test system: DU-145; assay: Growth inhibition of human DU145 cells at 10 uM after 48 hrs by SRB assay; details: DU-145, 48 h, read-out: GI; outline: as §1
[17] = test system: UO-31; assay: Growth inhibition of human UO31 cells at 10 uM after 48 hrs by SRB assay; details: UO-31, 48 h, read-out: GI; outline: as §2
[18] = test system: SN12C; assay: Growth inhibition of human SN12C cells at 10 uM after 48 hrs by SRB assay; details: read-out: GI; outline: as §2
[19] = test system: A498; assay: Growth inhibition of human A498 cells at 10 uM after 48 hrs by SRB assay; details: for inhibition of growth at 10 µM: A498, 48 h, read-out: GI; outline: as §1
[20] = test system: CAKI-1; assay: Growth inhibition of human Caki1 cells at 10 uM after 48 hrs by SRB assay; details: CAKI-1, 48 h, read-out: GI; outline: as §1
[21] = test system: 786-0; assay: Growth inhibition of human 786-0 cells at 10 uM after 48 hrs by SRB assay; details: 786-0, 48 h, read-out: GI; outline: as §1
[22] = test system: SK-OV-3; assay: Growth inhibition of human SKOV3 cells at 10 uM after 48 hrs by SRB assay; details: SK-OV-3, 48 h, read-out: GI; outline: as §2
[23] = Growth inhibition of human NCI-ADR-RES cells at 10 uM after 48 hrs by SRB assay; details: read-out: GI; outline: as §1
[24] = test system: OVCAR-4; assay: Growth inhibition of human OVCAR4 cells at 10 uM after 48 hrs by SRB assay; details: OVCAR-4, 48 h, read-out: GI; outline: as §1
[25] = test system: OVCAR-3; assay: Growth inhibition of human OVCAR3 cells at 10 uM after 48 hrs by SRB assay; details: OVCAR-3, 48 h, read-out: GI; outline: as §1
[26] = test system: SK-MEL-5; assay: Growth inhibition of human SK-MEL-5 cells at 10 uM after 48 hrs by SRB assay; details: SK-MEL-5, 48 h, read-out: GI; outline: as §1
[27] = test system: UACC-257; assay: Growth inhibition of human UACC257 cells at 10 uM after 48 hrs by SRB assay; details: UACC-257, 48 h, read-out: GI; outline: as §2
[28] = test system: SK-MEL-28; assay: Growth inhibition of human SK-MEL-28 cells at 10 uM after 48 hrs by SRB assay; details: SK-MEL-28, 48 h, read-out: GI; outline: as §1
[29] = test system: SK-MEL-2; assay: Growth inhibition of human SK-MEL-2 cells at 10 uM after 48 hrs by SRB assay; details: SK-MEL-2, 48 h, read-out: GI; outline: as §1
[30] = test system: M14; assay: Growth inhibition of human M14 cells at 10 uM after 48 hrs by SRB assay; details: M14, 48 h, read-out: GI; outline: as §1
[31] = test system: SNB-19; assay: Growth inhibition of human SNB19 cells at 10 uM after 48 hrs by SRB assay; details: SNB-19, 48 h, read-out: GI; outline: as §2
[32] = test system: SF-295; assay: Growth inhibition of human SF295 cells at 10 uM after 48 hrs by SRB assay; details: SF-295, 48 h, read-out: GI; outline: as §1
[33] = test system: SF-539; assay: Growth inhibition of human SF539 cells at 10 uM after 48 hrs by SRB assay; details: for inhibition of growth at 10 µM: SF-539, 48 h, read-out: GI; outline: as §1
[34] = test system: SW-620; assay: Growth inhibition of human SW620 cells at 10 uM after 48 hrs by SRB assay; details: SW-620, 48 h, read-out: GI; outline: as §2

SMILES	inhibition of growth at 10 µM [1] [%]	inhibition of growth at 10 µM [2] [%]	inhibition of growth at 10 µM [4] [%]	inhibition of growth at 10 µM [5] [%]	inhibition of growth at 10 µM [6] [%]	inhibition of growth at 10 µM [7] [%]	inhibition of growth at 10 µM [8] [%]	inhibition of growth at 10 µM [9] [%]	inhibition of growth at 10 µM [11] [%]	inhibition of growth at 10 µM [12] [%]	inhibition of growth at 10 µM [14] [%]	inhibition of growth at 10 µM [15] [%]	inhibition of growth at 10 µM [16] [%]	inhibition of growth at 10 µM [17] [%]	inhibition of growth at 10 µM [18] [%]	inhibition of growth at 10 µM [20] [%]	inhibition of growth at 10 µM [21] [%]	inhibition of growth at 10 µM [22] [%]	inhibition of growth at 10 µM [23] [%]	inhibition of growth at 10 µM [24] [%]	further results
O=c1c2cccc3c(N4CCCC4)ccc(c32)c2nc3ccccc3n12	21.4	36.4	< 20	83.9	33.9	97.4	28	24	67.4	24.3	50	22.9	21.9	43.8	35.2	48.7	< 20	20.9	< 20	21.2	inhibition of growth at 10 µM [3]: 29.6%; inhibition of growth at 10 µM [10]: 79.8%; inhibition of growth at 10 µM ([13]; MDA-MB-468, 48 h, read-out: GI): < 20%; inhibition of growth at 10 µM [19]: 62%; inhibition of growth at 10 µM [25]: < 20%; inhibition of growth at 10 µM [26]: 35.5%; inhibition of growth at 10 µM [27]: < 20%; inhibition of growth at 10 µM [28]: < 20%; inhibition of growth at 10 µM [29]: < 20%; inhibition of growth at 10 µM [30]: < 20%; inhibition of growth at 10 µM [31]: 24%; inhibition of growth at 10 µM [32]: 40.2%; inhibition of growth at 10 µM [33]: < 20%; inhibition of growth at 10 µM [34]: 40.5%
O=c1c2cccc3c(Nc4ccc(Br)cn4)ccc(c32)c2nc3ccccc3n12	28	< 20	22.1	< 20	< 20	< 20	< 20	< 20	< 20	43.8	95.8	33.8	< 20	47.9	< 20	< 20	< 20	< 20	< 20	46.3	inhibition of growth at 10 µM [3]: 25.2%; inhibition of growth at 10 µM [10]: 47.1%; growth inhibition (GI) [13]: Active; inhibition of growth at 10 µM [19]: < 20%; inhibition of growth at 10 µM [25]: < 20%; inhibition of growth at 10 µM [26]: 23.8%; inhibition of growth at 10 µM [27]: < 20%; inhibition of growth at 10 µM [28]: 27.1%; inhibition of growth at 10 µM [29]: < 20%; inhibition of growth at 10 µM [30]: < 20%; inhibition of growth at 10 µM [31]: < 20%; inhibition of growth at 10 µM [32]: < 20%; inhibition of growth at 10 µM [33]: < 20%; inhibition of growth at 10 µM [34]: < 20%
O=c1c2cccc3c(N4CCOCC4)ccc(c32)c2nc3ccccc3n12	< 20	< 20	< 20	< 20	< 20	< 20	< 20	< 20	< 20	< 20	76	< 20	< 20	34.1	< 20	30.4	< 20	< 20	< 20	30.1	inhibition of growth at 10 µM [3]: 26.8%; inhibition of growth at 10 µM [10]: < 20%; growth inhibition (GI) [13]: Active; inhibition of growth at 10 µM [19]: < 20%; inhibition of growth at 10 µM [25]: < 20%; inhibition of growth at 10 µM [26]: 26.6%; inhibition of growth at 10 µM [27]: < 20%; inhibition of growth at 10 µM [28]: < 20%; inhibition of growth at 10 µM [29]: < 20%; inhibition of growth at 10 µM [30]: < 20%; inhibition of growth at 10 µM [31]: < 20%; inhibition of growth at 10 µM [32]: < 20%; inhibition of growth at 10 µM [33]: < 20%; inhibition of growth at 10 µM [34]: < 20%
O=c1[nH]cc(F)c(=O)[nH]1 [FLUOROURACIL]	26.5	40.2	59.5	13	47.8	43.1	47.9	42.3	34.2	41.4	11.5	78.1	35.5	41.3	54	39.4	48.7	77.5	47.6	59.4	inhibition of growth at 10 µM [10]: 24.8%; growth inhibition (GI) [19]: Active; inhibition of growth at 10 µM [25]: 47.4%; inhibition of growth at 10 µM [26]: 33.7%; inhibition of growth at 10 µM [27]: 19.5%; inhibition of growth at 10 µM [29]: 95.5%; inhibition of growth at 10 µM [31]: 65.9%; inhibition of growth at 10 µM [32]: 69.1%; growth inhibition (GI) [33]: Active; inhibition of growth at 10 µM [34]: 50.1%
O=c1c2cccc3c(Nc4ccc(F)cc4)ccc(c32)c2nc3ccccc3n12	28.9	< 20	32.2	22.1	< 20	< 20	< 20	< 20	< 20	42.6	89.9	29.1	< 20	50.8	< 20	20.1	< 20	< 20	< 20	24	inhibition of growth at 10 µM [3]: 23.9%; growth inhibition (GI) [13]: Active; inhibition of growth at 10 µM [19]: 33.8%; inhibition of growth at 10 µM [25]: < 20%; inhibition of growth at 10 µM [26]: 29.6%; inhibition of growth at 10 µM [27]: < 20%; inhibition of growth at 10 µM [28]: < 20%; inhibition of growth at 10 µM [29]: < 20%; inhibition of growth at 10 µM [30]: < 20%; inhibition of growth at 10 µM [31]: 22.4%; inhibition of growth at 10 µM [32]: < 20%; inhibition of growth at 10 µM [33]: < 20%; inhibition of growth at 10 µM [34]: < 20%
